Assay results as given in ChEMBL document CHEMBL6096655, “Discovery of a novel, selective CK2 inhibitor class with an unusual basic scaffold” (Eur J Med Chem, 2025).
Active and inactive are the calls of the source. No cut-off for these calls is given here.

Legend:
786-0 [1] = assay: Antiproliferative activity against human 786-0 cells assessed as inhibition of cell growth at 30 uM measured after 3 to 4 days by MTT assay relative to control; assay type: functional; details: time 3-4 day
Outline: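 786-O cells (RPMI, 10% FCS) seeded at 5000 per well and left overnight. Compound was added at a single 30 µM concentration in 1% FCS medium (DMSO max. 0.2%). Cells grew 3–4 days at 37 °C, 5% CO₂, with no medium change, and were read by MTT. Percent inhibition is the mean of duplicates that differed by ≤10%.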

786-0 [2] = assay: Antiproliferative activity against human 786-0 cells assessed as inhibition of cell growth measured after 3 to 4 days by MTT assay; assay type: functional; details: time 3-4 day
Outline: (§1)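 786-O or U937 cells grown in RPMI with 2 mM L-glutamine, 1% pen/strep and 10% FCS. Cells were seeded at 5000 per well and left overnight, then switched to 1% FCS medium containing compound or DMSO (max. 0.2% final). Growth ran 3–4 days at 37 °C in 5% CO₂ without medium change, followed by MTT read-out. GI50 is the mean ± SD of at least two independent experiments.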

[3] = target: T1, Casein kinase II subunit alpha (Homo sapiens, UniProt P68400); assay: Inhibition of CK2alpha (unknown origin) assessed as residual activity at 5 uM relative to control
Target sequence in this assay (P68400 whole entry, looked up): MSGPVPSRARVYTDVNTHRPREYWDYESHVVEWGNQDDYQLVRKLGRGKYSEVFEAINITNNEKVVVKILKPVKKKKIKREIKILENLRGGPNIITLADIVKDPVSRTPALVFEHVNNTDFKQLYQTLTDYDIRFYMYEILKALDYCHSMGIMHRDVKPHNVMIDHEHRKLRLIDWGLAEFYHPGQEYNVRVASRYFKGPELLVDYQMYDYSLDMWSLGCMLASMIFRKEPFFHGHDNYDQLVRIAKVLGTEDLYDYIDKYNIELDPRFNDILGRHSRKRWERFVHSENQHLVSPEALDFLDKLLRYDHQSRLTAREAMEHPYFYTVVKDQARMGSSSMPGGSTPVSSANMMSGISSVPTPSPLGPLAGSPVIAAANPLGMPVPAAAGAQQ

[4] = target: T1, Casein kinase II subunit alpha; assay: Inhibition of CK2alpha (unknown origin)
Target sequence in this assay (P68400 whole entry): as the sequence (P68400 whole entry, looked up) above

U-937 = assay: Antiproliferative activity against human U-937 cells assessed as inhibition of cell growth measured after 3 to 4 days by MTT assay; assay type: functional; details: time 3-4 day; outline: as §1
[5] = Antiproliferative activity against HEK293 cells assessed as inhibition of cell growth measured after 3 to 4 days by MTT assay; assay type: toxicity, cell-based; details: human, time 3-4 day
Outline: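 HEK293 cells grown in DMEM with 2 mM L-glutamine, 1% pen/strep and 10% FCS. Cells were seeded at 5000 per well, left overnight, then given medium with 1% FCS plus compound or DMSO (max. 0.2% final). They were grown 3–4 days at 37 °C in 5% CO₂ with no medium change, and growth was read by MTT.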

786-0 [6] = assay: Induction of cell death in human 786-0 cells assessed as cell viability at 5 uM measured after 11 hrs by CellCyteX live-cell microscopy analysis; assay type: functional, cell-based
Outline: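 786-O cells seeded at 3×10³ per well and grown 24 h. Compound was then added in culture medium containing 125 nM Cytotox Green, at 0.2% (v/v) final DMSO, and kept at 37 °C in 5% CO₂. Green fluorescence images of dead cells were taken every 3 h by live-cell microscopy and normalized to the DMSO control. Results are representative of three independent measurements.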

[7] = Upregulation of PARP cleavage in human U-937 cells by measuring signal 1 at 5 uM measured after 48 hrs by immunoblot analysis; assay type: functional
Outline: (§2)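 U937 cells exposed to compound or DMSO for 48 h, then lysed in Laemmli buffer. Lysates were run on 8–16% gradient SDS-PAGE, semi-dry blotted to PVDF and probed for PARP. Detection used IR-fluorescent secondary antibodies. The cleaved/uncleaved PARP signal ratio was obtained by densitometry. Results are representative of two independent experiments.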

[8] = Upregulation of PARP cleavage in human U-937 cells by measuring signal 2 at 2 uM measured after 48 hrs by immunoblot analysis; assay type: functional
Outline: (§3)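 U937 lymphoma cells grown in RPMI with 2 mM L-glutamine, 1 % pen/strep and 10 % FCS; exposed to compound or DMSO solvent control for 48 h. Total cellular proteins harvested and immunoblotted with an antibody against phosphorylated CK2-substrate motifs and for PARP. Read-out is the densitometric ratio of cleaved to uncleaved PARP signal. Representative of two independent experiments.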

HCT-116 = assay: Antiproliferative activity against human HCT-116 cells measured after 72 hrs by alamar blue staining based fluorescence assay; assay type: functional
[9] = Upregulation of PARP cleavage in human U-937 cells by measuring signal 1 at 2 uM measured after 48 hrs by immunoblot analysis; assay type: functional; outline: as §2
[10] = Upregulation of PARP cleavage in human U-937 cells by measuring signal 2 at 5 uM measured after 48 hrs by immunoblot analysis; assay type: functional; outline: as §3
[11] = Upregulation of PARP cleavage in human U-937 cells by measuring signal 2 at 10 uM measured after 48 hrs by immunoblot analysis; assay type: functional; outline: as §2
[12] = target: Signal transducer and activator of transcription 3 (Homo sapiens) (UniProt P40763); assay: Inhibition of STAT3 phosphorylation in human 786-O cells at 10 uM measured after 48 hrs by immunoblot analysis relative to control
Chain of Signal transducer and activator of transcription 3 (Homo sapiens) (P40763 whole entry): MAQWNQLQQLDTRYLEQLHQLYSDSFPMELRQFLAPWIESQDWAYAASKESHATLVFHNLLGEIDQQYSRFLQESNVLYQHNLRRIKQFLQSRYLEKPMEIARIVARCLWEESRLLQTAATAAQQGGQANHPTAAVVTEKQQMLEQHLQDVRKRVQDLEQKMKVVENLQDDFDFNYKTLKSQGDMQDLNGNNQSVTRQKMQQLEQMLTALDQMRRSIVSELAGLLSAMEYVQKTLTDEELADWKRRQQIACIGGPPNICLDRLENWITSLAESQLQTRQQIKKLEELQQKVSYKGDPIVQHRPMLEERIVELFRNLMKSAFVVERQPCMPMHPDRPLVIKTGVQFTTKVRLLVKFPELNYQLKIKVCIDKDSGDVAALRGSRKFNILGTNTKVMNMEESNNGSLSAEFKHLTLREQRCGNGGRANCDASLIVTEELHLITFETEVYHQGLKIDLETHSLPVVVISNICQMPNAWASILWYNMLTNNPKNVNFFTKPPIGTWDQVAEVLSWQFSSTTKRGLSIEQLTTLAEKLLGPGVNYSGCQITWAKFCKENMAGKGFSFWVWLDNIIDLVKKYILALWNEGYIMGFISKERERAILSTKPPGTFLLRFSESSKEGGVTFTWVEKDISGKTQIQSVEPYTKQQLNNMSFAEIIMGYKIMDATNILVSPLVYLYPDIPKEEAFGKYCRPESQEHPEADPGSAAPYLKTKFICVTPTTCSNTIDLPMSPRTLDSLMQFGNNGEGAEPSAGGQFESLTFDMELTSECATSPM

[13] = target: T2, Hsp90 co-chaperone Cdc37 (Homo sapiens) (UniProt Q16543); assay: Inhibition of CDC37 phosphorylation in human 786-O cells at 10 uM measured after 48 hrs by immunoblot analysis relative to control
T2 sequence (whole entry): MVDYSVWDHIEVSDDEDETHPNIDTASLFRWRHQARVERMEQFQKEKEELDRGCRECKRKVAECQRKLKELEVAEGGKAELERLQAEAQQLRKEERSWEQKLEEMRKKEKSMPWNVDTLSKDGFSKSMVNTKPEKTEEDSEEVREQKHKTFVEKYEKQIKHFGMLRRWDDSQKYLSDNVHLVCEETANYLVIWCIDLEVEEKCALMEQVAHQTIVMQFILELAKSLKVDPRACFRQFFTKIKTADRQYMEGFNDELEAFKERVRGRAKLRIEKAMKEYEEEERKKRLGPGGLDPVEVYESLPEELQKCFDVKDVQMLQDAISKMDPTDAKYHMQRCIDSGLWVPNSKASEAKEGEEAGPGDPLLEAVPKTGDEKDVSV

[14] = target: Eukaryotic translation initiation factor 2 subunit 2 (Homo sapiens) (UniProt P20042); assay: Inhibition of eIF2beta phosphorylation in human 786-O cells at 10 uM measured after 48 hrs by immunoblot analysis relative to control
Chain of Eukaryotic translation initiation factor 2 subunit 2 (Homo sapiens) (P20042 whole entry): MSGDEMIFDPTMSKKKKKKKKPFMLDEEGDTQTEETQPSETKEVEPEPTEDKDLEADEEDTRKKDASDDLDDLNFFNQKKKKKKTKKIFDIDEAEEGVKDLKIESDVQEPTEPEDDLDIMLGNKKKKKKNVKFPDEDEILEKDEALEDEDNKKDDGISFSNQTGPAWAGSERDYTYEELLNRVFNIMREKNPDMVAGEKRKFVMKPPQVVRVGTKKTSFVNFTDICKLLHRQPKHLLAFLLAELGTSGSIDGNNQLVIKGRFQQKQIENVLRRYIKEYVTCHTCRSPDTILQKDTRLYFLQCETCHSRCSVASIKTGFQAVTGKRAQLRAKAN

SMILES: COc1ccc(N2CCN(c3ncnc4sc5c(c34)CCNC5)CC2)cc1
- inhibition at 30 µM (786-0 [1]): 27.7%

SMILES: Cc1ccccc1N1CCN(c2ncnc3sc4c(c23)CCNC4)CC1
- inhibition at 30 µM (786-0 [1]): 52.1%
- GI50 (786-0 [2]): 30 µM

SMILES: Brc1ccccc1/C=N/Nc1ncnc2sc3c(c12)CCNC3
- inhibition at 30 µM (786-0 [1]): 99.2%
- GI50 (786-0 [2]): 6.6 µM

SMILES: c1ccc(N2CCN(c3ncnc4sc5c(c34)CCNC5)CC2)cc1
- inhibition at 30 µM (786-0 [1]): 15.9%

SMILES: COc1cccc(N2CCN(c3ncnc4sc5c(c34)CCNC5)CC2)c1
- inhibition at 30 µM (786-0 [1]): 50.2%
- GI50 (786-0 [2]): 29.5 µM

SMILES: Cc1nc2c(Br)c(Br)c(Br)c(Br)c2n1CCCN
- Activity [3]: 23%
- IC50 [4]: 0.15 µM

SMILES: CCC(=O)Nc1cc(Nc2cc(NC3CC3)n3ncc(C#N)c3n2)ccc1C
- GI50 (786-0 [2]): 5.7 µM
- GI50 (U-937): 1.8 µM
- GI50 [5]: > 30 µM
- Activity (786-0 [6]): Not active; Compound Showed Poor Efficacy To Induce Cell Death
- Activity [7]: 91%
- Activity [8]: 0%
- GI50 (HCT-116): > 10 µM

SMILES: Cc1cccc(N2CCN(c3ncnc4sc5c(c34)CCNC5)CC2)c1
- inhibition at 30 µM (786-0 [1]): 47.2%

SMILES: COc1ccccc1N1CCN(c2ncnc3sc4c(c23)CCNC4)CC1
- inhibition at 30 µM (786-0 [1]): 36.7%

SMILES: Cc1ccc(N2CCN(c3ncnc4sc5c(c34)CCNC5)CC2)cc1
- inhibition at 30 µM (786-0 [1]): 78.2%
- GI50 (786-0 [2]): 14.7 µM

SMILES: Fc1ccc(N2CCN(c3ncnc4sc5c(c34)CCNC5)CC2)cc1
- inhibition at 30 µM (786-0 [1]): 25.3%

SMILES: O=C(O)c1ccc2c(c1)nc(Nc1cccc(Cl)c1)c1ccncc12 [SILMITASERTIB]
- inhibition (786-0 [1]): inactive
- GI50 (786-0 [2]): 5.5 µM
- GI50 (U-937): 4 µM
- GI50 [5]: > 30 µM
- Activity (786-0 [6]): Not active; Compound Showed Poor Efficacy To Induce Cell Death
- Activity [9]: 82%
- Activity [7]: 88%
- Activity [8]: 0%
- Activity [10]: 91%
- Activity [11]: 39%
- inhibition [12]: 100%
- inhibition [13]: 73%
- inhibition [14]: 96%

SMILES: Fc1ccccc1N1CCN(c2ncnc3sc4c(c23)CCNC4)CC1
- inhibition at 30 µM (786-0 [1]): 35.8%

SMILES: Fc1cccc(N2CCN(c3ncnc4sc5c(c34)CCNC5)CC2)c1
- inhibition at 30 µM (786-0 [1]): 74.6%
- GI50 (786-0 [2]): 15 µM
